Laboratory results: ChEMBL document CHEMBL3779876, “Synthesis and biological evaluation of novel 2,3-dihydrochromeno[3,4-d]imidazol-4(1H)-one derivatives as potent anticancer cell proliferation and migration agents” (Eur J Med Chem, 2016)

Experiments:
[1] = Growth inhibition of human U87MG cells assessed as cell viability after 72 hrs by MTT assay; format: functional, cell-based, U-87MG ATCC; settings: U-87 MG
Procedure, shortened: (§1)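 Cells were grown in DMEM or RPMI with 10% FBS and 1% penicillin/streptomycin at 37 °C, 5% CO2. They were seeded at 2000–3000 cells, rested 24 h, then exposed to a range of concentrations for 72 h. MTT (5 mg/mL stock) was added for 2–4 h at 37 °C and formazan dissolved in DMSO. A570 was read and IC50 calculated; triplicate wells, three separate experiments.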

[2] = Growth inhibition of human HCT116 cells assessed as cell viability after 72 hrs by MTT assay; format: functional, cell-based; settings: HCT-116, 72 h; procedure, shortened: as §1
[3] = Growth inhibition of human PC3 cells assessed as cell viability after 72 hrs by MTT assay; format: functional, cell-based; settings: PC-3, 72 h; procedure, shortened: as §1

Structure (SMILES)	IC50 [1]	IC50 [2]	IC50 [3]
N#CCc1ccc(-n2c(=O)[nH]c3c(=O)oc4ccc(-c5ccccc5)cc4c32)cc1	31.4 µM	> 40 µM	35.3 µM
CC(C)(C#N)c1ccc(-n2c(=O)[nH]c3c(=O)oc4ccc(-c5ccncc5)cc4c32)cc1	28.6 µM		29 µM
N#CCc1ccc(-n2c(=O)[nH]c3c(=O)oc4ccc(-c5cnc6ccccc6c5)cc4c32)cc1	34.9 µM	28.4 µM	30.2 µM
COc1ccc(-n2c(=O)[nH]c3c(=O)oc4ccc(-c5cccnc5)cc4c32)cc1	> 40 µM	> 40 µM	> 40 µM
O=c1oc2ccc(-c3cccnc3)cc2c2c1[nH]c(=O)n2-c1ccccc1	> 40 µM		> 40 µM
O=c1oc2ccc(-c3cnc4ccccc4c3)cc2c2c1[nH]c(=O)n2-c1ccccc1	35.6 µM	31.5 µM	34 µM
COc1ccc(-n2c(=O)[nH]c3c(=O)oc4ccc(-c5cnc6ccccc6c5)cc4c32)cc1	> 40 µM	> 40 µM	> 40 µM
Cc1ccccc1-c1ccc2oc(=O)c3[nH]c(=O)n(-c4ccc(CC#N)cc4)c3c2c1	> 40 µM	> 40 µM	> 40 µM
N#CCc1ccc(-n2c(=O)[nH]c3c(=O)oc4ccc(-c5ccncc5)cc4c32)cc1	36.4 µM	37.2 µM	37.1 µM
Cc1ccccc1-n1c(=O)[nH]c2c(=O)oc3ccc(-c4ccncc4)cc3c21	> 40 µM	> 40 µM	> 40 µM
COc1ccc(-n2c(=O)[nH]c3c(=O)oc4ccc(-c5ccncc5)cc4c32)cc1	> 40 µM	> 40 µM	> 40 µM
O=c1oc2ccc(-c3ccccc3)cc2c2c1[nH]c(=O)n2-c1ccccc1	> 40 µM		> 40 µM
O=c1oc2ccc(-c3cccc(NS(=O)(=O)c4ccc(F)cc4)c3)cc2c2c1[nH]c(=O)n2-c1ccccc1	> 40 µM	> 40 µM	> 40 µM
